The list is not random: actives were taken first. Their share in the collection is about 1.7%.
IDE cell inh: inhibits human insulin-degrading enzyme in HEK cells; P14735; FAbetaB cleavage, fluorescence polarization; inhibition, % at 5.59 µM; actives 0.41% (n = 320,000);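 active = percent inhibition above the average of all tested compounds plus 3 SD, set per screening campaign, cut at about 16% in these data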;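 also: IDE supplied by intact live HEK cells; FP after avidin binding of uncleaved biotin substrate so inhibition keeps polarization high; 0% = DMSO wells and 100% = 60 µM reference IDE inhibitor Ii1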
Target sequence (P14735 whole entry, looked up): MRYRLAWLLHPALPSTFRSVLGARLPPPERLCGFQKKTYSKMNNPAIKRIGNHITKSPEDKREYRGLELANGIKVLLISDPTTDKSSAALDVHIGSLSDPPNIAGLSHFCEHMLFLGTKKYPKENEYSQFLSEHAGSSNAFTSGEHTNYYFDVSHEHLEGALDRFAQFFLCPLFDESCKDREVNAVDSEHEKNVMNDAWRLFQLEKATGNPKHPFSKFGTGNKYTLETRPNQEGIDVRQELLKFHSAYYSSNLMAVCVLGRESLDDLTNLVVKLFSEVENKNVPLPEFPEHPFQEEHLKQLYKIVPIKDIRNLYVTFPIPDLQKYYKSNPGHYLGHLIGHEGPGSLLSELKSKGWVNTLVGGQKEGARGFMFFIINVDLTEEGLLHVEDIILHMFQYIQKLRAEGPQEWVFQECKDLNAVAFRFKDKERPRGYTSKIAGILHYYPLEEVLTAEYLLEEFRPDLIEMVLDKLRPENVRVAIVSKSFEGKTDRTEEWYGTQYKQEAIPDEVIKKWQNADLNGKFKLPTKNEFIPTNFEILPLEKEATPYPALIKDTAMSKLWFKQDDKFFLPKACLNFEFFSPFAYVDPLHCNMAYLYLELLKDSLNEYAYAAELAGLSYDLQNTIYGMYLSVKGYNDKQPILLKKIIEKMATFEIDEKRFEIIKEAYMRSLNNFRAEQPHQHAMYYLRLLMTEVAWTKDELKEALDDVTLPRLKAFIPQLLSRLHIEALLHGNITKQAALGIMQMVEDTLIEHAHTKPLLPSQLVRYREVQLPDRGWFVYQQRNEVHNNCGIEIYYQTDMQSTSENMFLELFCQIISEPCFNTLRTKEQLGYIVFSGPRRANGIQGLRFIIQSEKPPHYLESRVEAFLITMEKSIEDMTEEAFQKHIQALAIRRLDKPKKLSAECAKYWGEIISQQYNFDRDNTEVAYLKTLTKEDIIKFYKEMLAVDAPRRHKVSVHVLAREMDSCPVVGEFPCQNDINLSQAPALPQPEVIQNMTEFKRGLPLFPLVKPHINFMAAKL
IDE act: boosts human insulin-degrading enzyme activity in HEK cells. actives 0.073% (n = 340,000). FAbeta-B cleavage, fluorescence polarization; 0% vehicle, 100% cell-free pure enzyme wells. P14735. activation, % at 5.96 µM. AID 493087;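 active = activation above the mean of all tested compounds plus 3 SD, set per screening campaign, cut at about 17% in these data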
CSN deneddyl inh: CSN deneddylation inhibition; Q92905; Purified CSN, SCF-Nedd8-OG deneddylation, fluorescence polarization; inhibition, % at 12.5 µM; actives 0.38% (n = 360,000); AID 651999;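 active = pattern-corrected inhibition above about 35%, with an unprinted fluorescence ratio check between 0.5 and 1.5, limit read from the data, passing the limit was not always enough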;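 also: 0% = enzyme with substrate and 100% = substrate without enzyme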
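Material: purified human Csn5 enzyme expressed in HEK293T cells / Medium: Tris buffer pH 7.5, NaCl, DTT, Tween-20, trehalose, ovalbumin / Compound dosing: 12.5 µM single point / Schedule: 90 min incubation of compound, enzyme and substrate at room temperature / Signal: fluorescence polarization of the substrate / Control set: no-enzyme wells high, enzyme-with-substrate wells low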
HNF4A DNA FP: change in binding of human HNF4 alpha to DNA. activity change, % at 10 µM. AID 1224865. HNF4a-FITC DNA binding, fluorescence polarization, 1 h. actives 0.3% (n = 360,000); in the data active = activity change above about 30%, passing the limit was not always enough
TPT1 inhibitor: C. albicans TPT1 enzyme inhibition; recombinant caTPT1, FP RNA substrate dephosphorylation; actives 0.81% (n = 300,000); inhibition, % at 5 µM;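 active = inhibition above the mean of all tested compounds plus 3 SD, set per screening campaign, cut at about 24% in these data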;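 also: plate controls were DMSO alone for no effect and ferristatin control at 100 nM for full effect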
TbMetRS inhib: blocks T. brucei methionyl-tRNA synthetase activity | purified T. brucei MetRS, ATP depletion, Kinase-Glo luminescence | inhibition, % at 11.9 µM | actives 0.4% (n = 360,000);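 active = inhibition above a per-plate cutoff of the control wells' mean inhibition plus 3 SD, cut at about 5.5% in these data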;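 also: 0% = DMSO wells median and 100% = median of wells with control inhibitor compound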
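technique = Kinase-Glo luminescence, ATP depletion format | system = purified MetRS (methionyl-tRNA synthetase) enzyme from Trypanosoma brucei | timing = 15 min preincubation, 2 h reaction, all 25 °C | evaluation = percent inhibition versus plate control medians | dosing = single dose, 11.9 µM final nominal, 0.9% final DMSO | also added = substrates ATP, L-methionine and bulk Escherichia coli tRNA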
TPT1 inh confirm: TPT1 (C. albicans) inhibition, confirmation; shares compounds with TPT1 inhibitor; recombinant caTPT1, fluorescence polarization, RNase T1 coupled; inhibition, % at 5 µM; actives 74% (n = 2,400); AID 2149;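 active = inhibition above the primary screen limit, the mean inhibition of all tested compounds plus 3 SD, cut at about 25% in these data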
RNase T1 inh: counter-screen for TPT1 inhibitors: inhibitors of Aspergillus oryzae RNase T1. shares compounds with TPT1 inhibitor. RNase T1 cleavage, fluorescence polarization, 1536-well. inhibition, % at 5 µM. actives 83% (n = 2,400);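 active = inhibition above the solvent-only control well mean plus 3 SD, limit set per screening run, cut at about 23% in these data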;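 also: plate controls were DMSO wells with enzyme for no effect and wells without RNase T1 for full effect; inhibitors block cleavage so intact labeled substrate keeps polarization high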
* hit, by the source's call; . = no result shown.

SMILES	IDE cell inh	IDE act	CSN deneddyl inh	HNF4A DNA FP	TPT1 inhibitor	TbMetRS inhib	TPT1 inh confirm	RNase T1 inh
O=c1[nH]c2ccccc2c(=O)n1Cc1ccco1	-4	5	1	-1	-1	-1	.	.
CCNC(=O)CC1C(=O)N(c2ccc(F)cc2)C(=S)N1CCc1ccncc1 (stereo not given)	-3	5	-6	-1	-5	-1	.	.
COC(=O)[C@H]1[C@H]2C[C@@H]3c4[nH]c5cc(OC)ccc5c4CCN3C[C@H]2C[C@@H](OC(=O)/C=C/c2cc(OC)c(OC)c(OC)c2)[C@@H]1OC	-1	3	0	23	38*	0	36*	48*
Cc1cccc(/N=C/c2sc3ccccc3c2O)n1	1	3	4	2	85*	-1	29*	40*
CCOC(=O)c1cc2nc(Nc3ccc(OC)cc3)sc2s1	4	5	5	18	39*	0	27*	40*
Cc1ccc(Sc2nc3ccc(C)cn3c(=O)c2/C=N/O)cc1	1	0	2	-1	1	-1	.	.
Nc1c(C=C2C=CC(=O)C=C2)c(=O)nc2sc(CC(=O)N3CCCCC3)nn12	3	2	0	-4	-2	0	.	.
CCN(CC)C(=O)[C@H]1CC(CC(=O)NCCCOC)C(=O)N2CCc3c([nH]c4ccccc34)[C@]12C (stereo not given in full)	1	6	0	-2	.	0	.	.
Cc1ccc(CN2C(=O)CSCC2(C)C(=O)Nc2c(C)cccc2C)cc1 (stereo not given)	.	.	0	7	.	0	.	.
S=C(Nc1ccc(Cl)cc1)N(CCCN1CCOCC1)Cc1cccs1	3	3	1	2	57*	0	4	5
O=C(NC1CCCCC1)N1CCC(c2nc3ccccc3[nH]2)CC1	6	0	-4	-1	-1	1	.	.
CC(Nc1ccc2c(c1)OCCO2)C(=O)N1c2ccccc2CC1C (stereo not given)	-3	3	2	-2	-5	-1	.	.
C/C(=N\Nc1ccc([N+](=O)[O-])cc1)c1ccc(N)cc1	7	-5	2	20	37*	1	34*	46*
Cc1ccc(OCc2nc(C#N)c(NCCCn3ccnc3)o2)cc1	0	7	0	0	3	2	.	.
CCN(CC)CCC12CC(C)OC1=Nc1ccccc1NC2=O (stereo not given)	.	.	-4	-3	.	-1	.	.
Cc1cc(=O)oc2cc(OCC(=O)N3CCc4ccccc4C3)ccc12	-1	-1	0	0	3	0	.	.
CCN(CC)c1ccc(/C=C2\NC(=O)NC2=O)cc1	8	1	3	6	27*	-1	36*	50*
CCCn1cnc2cc(NCc3ccccn3)ccc21	-3	1	1	-1	-4	0	.	.
COc1ccc(C)cc1Nc1n[n+](-c2ccccc2)c(-c2ccc(N(C)C)cc2)s1	1	0	15	68*	51*	0	90*	99*
NNC(=O)c1ccc(CSc2n[nH]c(=O)[nH]c2=O)cc1	-6	5	3	-1	0	0	.	.
CCN(CC)c1ccc2cc(-c3nc4ccccc4n3C)c(=O)oc2c1	14	-35	11	9	81*	-1	81*	85*
CCCCCc1ccc(CC(=O)Nn2c(C)nc3ccccc3c2=O)cc1	9	5	-3	1	-3	-1	.	.
COC(=O)c1ccc(C2C(C(=O)c3cc4ccccc4o3)=C(O)C(=O)N2c2cc(C)on2)cc1 (stereo not given)	2	-1	18	8	44*	1	16	26*
COC(=O)C(=O)C/C(=N/Nc1ncnc2ccccc12)c1ccc(Cl)cc1	2	0	4	4	58*	-1	13	18
CC(C)c1ccc(C2C3CSCC=C3C(C#N)=C(N)C2(C#N)C#N)cc1 (stereo not given)	13	.	.	.	36*	.	38*	48*
SMILES	IDE cell inh	IDE act	CSN deneddyl inh	HNF4A DNA FP	TPT1 inhibitor	TbMetRS inhib	TPT1 inh confirm	RNase T1 inh
Cc1cc(N2C(=O)C(O)=C(C(=O)c3cc4ccccc4o3)C2c2cccc(Br)c2)no1 (stereo not given)	-3	-6	7	0	31*	0	13	25*
CCC(C)NC(=O)c1cc2c(=O)[nH]c3ccc(C)cc3c2s1 (stereo not given)	0	3	16	1	29*	-2	7	14
COc1ccc(C2CC(c3c(O)cc(C)oc3=O)=NCCS2)c(OC)c1 (stereo not given)	7	-4	7	5	42*	0	5	12
CCN(CC)c1ccc(N=Nc2ncn[nH]2)cc1	5	.	7	23	25*	0	24*	35*
N#CC1=C(N)Oc2cc(N)ccc2C1c1ccc(F)cc1F (stereo not given)	7	3	58	37	42*	-1	33*	44*
CCOC(=O)/C=C1\SCC(=O)N1Cc1nnc(-c2ccccc2Br)o1	6	-1	17	31	31*	-1	31*	40*
CC(=O)Nc1cccc(-c2nc3ccccc3[nH]2)c1	6	2	0	2	-2	0	.	.
Cc1ccc(/C=C2/C(=O)ON=C2c2ccccc2)o1	4	-7	17	-6	34*	-1	17	25*
Clc1ccc(C2=NCCN2)cc1	-3	7	0	-8	3	0	.	.
O=C(NC1CCCC1)C1c2ccccc2OCC(=O)N1C1CC1 (stereo not given)	.	.	-2	5	.	0	.	.
O=C(CC1SC(=Nc2ccccc2)N(CCc2ccccn2)C1=O)Nc1ccc(F)cc1 (stereo not given)	3	2	4	2	0	0	.	.
O=C(c1ccc(-c2ccc([N+](=O)[O-])cc2)o1)N1CCCC(C(F)(F)F)C1 (stereo not given)	1	-1	-3	6	25*	0	13	19
CCOC(=O)c1cc(C)sc1/N=C/C1C(=O)CC(C)(C)CC1=O	-12	1	3	0	-1	0	.	.
Cn1c(=O)oc2cc(S(=O)(=O)N3CCN(c4cccc(Cl)c4)CC3)ccc21	1	-5	16	16	81*	0	24*	33*
COc1cccc(/C=C/C(=O)c2c(O)cc(C)oc2=O)c1O	8	3	4	-2	33*	-1	2	7
FC(F)(F)c1ccc(Cl)c(N/N=C/c2ccc(N3CCOCC3)s2)c1	1	-2	0	23	23	0	.	.
